Experimental data from ChEMBL document CHEMBL1926538, “3,5-Disubstituted-thiazolidine-2,4-dione analogs as anticancer agents: design, synthesis and biological characterization” (Eur J Med Chem, 2012).
Calls of active or inactive are those of the source. No cut-off for these calls is given here.

Legend:
U-937 [1] = assay: Induction of apoptosis in human U937 cells assessed as late apoptotic cells at 10 uM after 18 hrs by annexinV-propidium iodide staining-based flow cytometric analysis (reference value: 7.8%); type: functional
[2] = target: Protein kinase C beta type (Homo sapiens) (UniProt P05771); assay: Inhibition of PKCbeta2 at 10 uM
[3] = target: MAP kinase-activated protein kinase 2 (Homo sapiens) (UniProt P49137); assay: Inhibition of MAPKAPK2 at 10 uM
DU-145 [4] = assay: Inhibition of PI3K-mediated Akt phosphorylation in human DU145 cells at 10 to 20 uM after 24 hrs by Western blot analysis; type: cell-based
How it was run: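 DU145 cells were grown in RPMI 1640 with 10% FBS and treated for 24 h at the indicated concentrations. Lysates were immunoblotted with phospho-Akt (Ser473) primary antibody (1:1000) and HRP secondary (1:2000), then detected by chemiluminescence. α-Tubulin reprobing checked loading.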

[5] = target: 5'-AMP-activated protein kinase catalytic subunit alpha-2 (Homo sapiens) (UniProt P54646); assay: Activation of AMPK in human U937 cells assessed as increase in phosphorylated AMPK level at 1 to 10 uM after 1 hr by Western blot analysis; type: cell-based; conditions: U-937
How it was run: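 Cells at 5 × 10⁵/mL in growing medium, RPMI 1640 with 10% heat-inactivated FBS, 37 °C, 5% CO₂, exposed 1 h. Lysed by sonication in SDS sample buffer with protease inhibitors plus 1 mM orthovanadate and pyrophosphate, boiled 5 min. Immunoblot probed with rabbit polyclonal anti-phospho-AMPK (Thr172) 1:1000, HRP secondary, chemiluminescence. α-Tubulin reprobe as loading control. One of three independent experiments shown.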

[6] = target: 5'-AMP-activated protein kinase catalytic subunit alpha-2 (Homo sapiens) (UniProt P54646); assay: Inhibition of AMPK at 10 uM
[7] = target: RAF proto-oncogene serine/threonine-protein kinase (Homo sapiens) (UniProt P04049); assay: Inhibition of Raf-mediated ERK phosphorylation in human DU145 cells at 10 to 20 uM after 24 hrs by Western blot analysis; type: cell-based; conditions: DU-145
How it was run: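 Cells in RPMI 1640 with 10% heat-inactivated FBS, 37 °C, 5% CO2; treated in growing medium (DU145 24 h; U937 1 h at 5 × 10⁵/mL). Lysed by sonication in SDS sample buffer with protease inhibitors plus 1 mM orthovanadate and pyrophosphate, boiled 5 min. Blots blocked in 5% milk, primary antibodies 1:1000 overnight at 4 °C, HRP secondary 1:2000, chemiluminescence; α-tubulin loading control.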

U-937 [8] = assay: Induction of apoptosis in human U937 cells assessed as necrotic cells at 3 uM after 3 hrs by annexinV-propidium iodide staining-based flow cytometric analysis (reference value: 2.3%); type: functional
U-937 [9] = assay: Induction of apoptosis in human U937 cells assessed as late apoptotic cells at 3 uM after 6 hrs by annexinV-propidium iodide staining-based flow cytometric analysis (reference value: 13.8%); type: functional
[10] = target: RAC-beta serine/threonine-protein kinase (Homo sapiens) (UniProt P31751); assay: Inhibition of AKT2 at 10 uM
[11] = target: 3-phosphoinositide-dependent protein kinase 1 (Homo sapiens) (UniProt O15530); assay: Inhibition of PDK1 at 10 uM
U-937 [12] = assay: Induction of apoptosis in human U937 cells assessed as early apoptotic cells at 3 uM after 18 hrs by annexinV-propidium iodide staining-based flow cytometric analysis (reference value: 4.3%); type: functional
M12 = assay: Growth inhibition of human M12 cells after 24 hrs by MTS assay; type: functional, cell-based
How it was run: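 Cells in RPMI 1640 with 10% heat-inactivated FBS, seeded 2 × 10⁴ cells/well and exposed 24 h. MTS reagent added, then 1 h further incubation at 37 °C, 5% CO₂. Formazan absorbance read at 490 nm. Viability expressed as percentage of untreated controls.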

[13] = target: Tyrosine-protein kinase Fyn (Homo sapiens) (UniProt P06241); assay: Inhibition of FYN at 10 uM
U-937 [14] = assay: Induction of apoptosis in human U937 cells assessed as early apoptotic cells at 3 uM after 6 hrs by annexinV-propidium iodide staining-based flow cytometric analysis (reference value: 4.6%); type: functional
U-937 [15] = assay: Induction of apoptosis in human U937 cells assessed as necrotic cells at 3 uM after 18 hrs by annexinV-propidium iodide staining-based flow cytometric analysis (reference value: 0.7%); type: functional
U-937 [16] = assay: Induction of apoptosis in human U937 cells assessed as early apoptotic cells at 10 uM after 3 hrs by annexinV-propidium iodide staining-based flow cytometric analysis (reference value: 2.8%); type: functional
[17] = target: MAP kinase-activated protein kinase 5 (Homo sapiens) (UniProt Q8IW41); assay: Inhibition of PRAK at 10 uM
[18] = Growth inhibition of human NCI60 cells; type: functional
DU-145 [19] = assay: Induction of apoptosis in human DU145 cells assessed as necrotic cells at 20 uM after 24 hrs by annexinV-propidium iodide staining-based flow cytometric analysis (reference value: 2.1%); type: functional
DU-145 [20] = assay: Induction of apoptosis in human DU145 cells assessed as late apoptotic cells at 20 uM after 24 hrs by annexinV-propidium iodide staining-based flow cytometric analysis (reference value: 5.1%); type: functional
[21] = Inhibition of PKA at 10 uM
U-937 [22] = assay: Cell cycle arrest in human U937 cells assessed as decrease in G2/M-phase population at 10 uM after 24 hrs by propidium iodide staining-based flow cytometric analysis; type: functional
How it was run: (§1)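 Cells cultured in RPMI 1640 with 10% FBS and treated 24 h at the indicated concentrations. Stained with propidium iodide for 4 h at 4 °C in the dark. Flow cytometry gave the percentage of cells in G₀/G₁, S, G₂/M and sub-G₁ phases.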

U-937 [23] = assay: Cell cycle arrest in human U937 cells assessed as accumulation at S-phase after 24 hrs by propidium iodide staining-based flow cytometric analysis; type: functional; how it was run: as §1
[24] = target: Serine/threonine-protein kinase D2 (Homo sapiens) (UniProt Q9BZL6); assay: Inhibition of PKD2 at 10 uM
[25] = target: Ribosomal protein S6 kinase alpha-1 (Homo sapiens) (UniProt Q15418); assay: Inhibition of RSK1 at 10 uM
[26] = target: Hepatocyte growth factor receptor (Homo sapiens) (UniProt P08581); assay: Inhibition of MET at 10 uM
U-937 [27] = assay: Cell cycle arrest in human U937 cells assessed as sub-diploid apoptotic fraction at 15 uM after 24 hrs by propidium iodide staining-based flow cytometric analysis; type: functional; how it was run: as §1
[28] = target: Casein kinase I isoform delta (Homo sapiens) (UniProt P48730); assay: Inhibition of Ckld at 10 uM
[29] = target: Serine/threonine-protein kinase PAK 2 (Homo sapiens) (UniProt Q13177); assay: Inhibition of PAK2 at 10 uM
U-937 [30] = assay: Induction of apoptosis in human U937 cells assessed as necrotic cells at 3 uM after 6 hrs by annexinV-propidium iodide staining-based flow cytometric analysis (reference value: 1.2%); type: functional
[31] = target: Mitogen-activated protein kinase 1 (Homo sapiens) (UniProt P28482); assay: Inhibition of Erk2 at 10 uM
[32] = target: Tyrosine-protein kinase Lyn (Homo sapiens) (UniProt P07948); assay: Inhibition of LYN at 10 uM
Chain of Tyrosine-protein kinase Lyn (Homo sapiens) (P07948 2-512 limits assumed): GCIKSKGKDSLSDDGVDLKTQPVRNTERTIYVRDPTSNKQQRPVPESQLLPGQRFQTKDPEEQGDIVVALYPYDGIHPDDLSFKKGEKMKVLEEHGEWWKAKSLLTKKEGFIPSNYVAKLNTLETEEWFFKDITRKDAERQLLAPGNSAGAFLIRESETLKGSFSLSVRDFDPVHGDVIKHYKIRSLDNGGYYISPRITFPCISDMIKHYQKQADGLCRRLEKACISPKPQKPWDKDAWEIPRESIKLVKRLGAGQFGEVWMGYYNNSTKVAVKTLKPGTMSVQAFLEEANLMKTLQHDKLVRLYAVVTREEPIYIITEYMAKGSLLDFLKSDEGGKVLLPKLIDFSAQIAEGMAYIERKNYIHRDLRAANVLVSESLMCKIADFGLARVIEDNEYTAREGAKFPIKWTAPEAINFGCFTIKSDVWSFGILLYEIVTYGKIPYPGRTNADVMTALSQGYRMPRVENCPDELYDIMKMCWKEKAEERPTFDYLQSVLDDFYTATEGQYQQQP

Chain of 5'-AMP-activated protein kinase catalytic subunit alpha-2 (Homo sapiens) (P54646 whole entry, looked up): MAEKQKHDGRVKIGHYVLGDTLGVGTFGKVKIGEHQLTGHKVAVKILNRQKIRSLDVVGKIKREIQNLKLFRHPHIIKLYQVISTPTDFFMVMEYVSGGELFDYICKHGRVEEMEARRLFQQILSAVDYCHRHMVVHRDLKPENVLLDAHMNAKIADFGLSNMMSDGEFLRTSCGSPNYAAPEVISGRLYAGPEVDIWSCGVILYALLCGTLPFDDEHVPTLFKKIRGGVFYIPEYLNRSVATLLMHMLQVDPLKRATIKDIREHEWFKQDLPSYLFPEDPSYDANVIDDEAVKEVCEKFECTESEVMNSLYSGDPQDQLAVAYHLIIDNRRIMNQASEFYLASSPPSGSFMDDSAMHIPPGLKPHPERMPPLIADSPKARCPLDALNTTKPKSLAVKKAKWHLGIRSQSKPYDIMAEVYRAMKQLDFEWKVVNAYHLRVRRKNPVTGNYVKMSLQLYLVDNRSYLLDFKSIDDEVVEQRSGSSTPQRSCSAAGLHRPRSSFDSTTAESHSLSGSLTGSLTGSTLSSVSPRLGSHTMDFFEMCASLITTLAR
Chain of 3-phosphoinositide-dependent protein kinase 1 (Homo sapiens) (O15530 whole entry, looked up): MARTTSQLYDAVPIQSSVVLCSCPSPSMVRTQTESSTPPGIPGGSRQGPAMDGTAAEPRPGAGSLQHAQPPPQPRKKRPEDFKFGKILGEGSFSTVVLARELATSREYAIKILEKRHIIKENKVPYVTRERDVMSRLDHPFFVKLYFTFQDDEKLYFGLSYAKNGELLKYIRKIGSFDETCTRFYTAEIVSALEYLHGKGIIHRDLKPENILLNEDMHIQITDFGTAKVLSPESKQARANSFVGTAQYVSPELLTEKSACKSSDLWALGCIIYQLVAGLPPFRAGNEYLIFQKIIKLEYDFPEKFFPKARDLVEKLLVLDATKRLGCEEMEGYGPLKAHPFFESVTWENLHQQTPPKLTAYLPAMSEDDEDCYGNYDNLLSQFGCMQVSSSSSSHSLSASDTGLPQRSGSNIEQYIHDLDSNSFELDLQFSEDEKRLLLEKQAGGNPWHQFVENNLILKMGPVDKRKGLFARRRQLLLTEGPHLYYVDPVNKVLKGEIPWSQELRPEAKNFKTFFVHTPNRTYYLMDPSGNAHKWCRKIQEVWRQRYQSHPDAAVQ
Chain of RAF proto-oncogene serine/threonine-protein kinase (Homo sapiens) (P04049 whole entry): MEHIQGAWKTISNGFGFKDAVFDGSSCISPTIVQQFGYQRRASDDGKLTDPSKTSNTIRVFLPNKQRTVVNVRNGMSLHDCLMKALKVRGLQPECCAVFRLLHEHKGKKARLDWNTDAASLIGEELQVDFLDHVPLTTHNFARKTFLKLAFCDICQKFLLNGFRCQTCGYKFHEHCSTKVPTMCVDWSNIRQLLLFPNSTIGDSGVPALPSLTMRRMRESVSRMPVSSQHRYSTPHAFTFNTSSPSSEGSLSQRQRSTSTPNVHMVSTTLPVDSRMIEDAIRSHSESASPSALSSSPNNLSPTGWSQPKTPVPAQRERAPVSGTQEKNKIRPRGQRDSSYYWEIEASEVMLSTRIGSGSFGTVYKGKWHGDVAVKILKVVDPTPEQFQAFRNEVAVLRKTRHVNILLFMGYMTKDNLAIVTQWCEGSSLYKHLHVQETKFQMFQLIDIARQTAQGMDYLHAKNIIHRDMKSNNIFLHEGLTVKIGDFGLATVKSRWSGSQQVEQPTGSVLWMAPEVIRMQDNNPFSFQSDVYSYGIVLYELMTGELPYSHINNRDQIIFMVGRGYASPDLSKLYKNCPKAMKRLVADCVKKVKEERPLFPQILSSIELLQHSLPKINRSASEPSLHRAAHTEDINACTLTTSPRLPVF
Chain of RAC-beta serine/threonine-protein kinase (Homo sapiens) (P31751 whole entry): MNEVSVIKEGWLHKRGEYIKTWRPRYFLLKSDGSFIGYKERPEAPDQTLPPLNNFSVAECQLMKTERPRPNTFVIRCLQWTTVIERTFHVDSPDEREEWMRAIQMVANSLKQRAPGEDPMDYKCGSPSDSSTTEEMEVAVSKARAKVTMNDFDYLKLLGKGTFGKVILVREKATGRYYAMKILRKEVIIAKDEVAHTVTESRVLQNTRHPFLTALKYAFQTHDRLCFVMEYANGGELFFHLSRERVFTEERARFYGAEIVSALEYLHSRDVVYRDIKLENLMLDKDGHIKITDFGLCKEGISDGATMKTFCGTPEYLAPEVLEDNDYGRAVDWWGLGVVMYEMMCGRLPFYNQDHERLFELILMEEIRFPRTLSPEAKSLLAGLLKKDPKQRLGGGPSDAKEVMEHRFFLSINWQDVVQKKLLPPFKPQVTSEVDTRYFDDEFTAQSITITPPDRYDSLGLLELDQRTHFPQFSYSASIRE
Chain of Serine/threonine-protein kinase D2 (Homo sapiens) (Q9BZL6 whole entry): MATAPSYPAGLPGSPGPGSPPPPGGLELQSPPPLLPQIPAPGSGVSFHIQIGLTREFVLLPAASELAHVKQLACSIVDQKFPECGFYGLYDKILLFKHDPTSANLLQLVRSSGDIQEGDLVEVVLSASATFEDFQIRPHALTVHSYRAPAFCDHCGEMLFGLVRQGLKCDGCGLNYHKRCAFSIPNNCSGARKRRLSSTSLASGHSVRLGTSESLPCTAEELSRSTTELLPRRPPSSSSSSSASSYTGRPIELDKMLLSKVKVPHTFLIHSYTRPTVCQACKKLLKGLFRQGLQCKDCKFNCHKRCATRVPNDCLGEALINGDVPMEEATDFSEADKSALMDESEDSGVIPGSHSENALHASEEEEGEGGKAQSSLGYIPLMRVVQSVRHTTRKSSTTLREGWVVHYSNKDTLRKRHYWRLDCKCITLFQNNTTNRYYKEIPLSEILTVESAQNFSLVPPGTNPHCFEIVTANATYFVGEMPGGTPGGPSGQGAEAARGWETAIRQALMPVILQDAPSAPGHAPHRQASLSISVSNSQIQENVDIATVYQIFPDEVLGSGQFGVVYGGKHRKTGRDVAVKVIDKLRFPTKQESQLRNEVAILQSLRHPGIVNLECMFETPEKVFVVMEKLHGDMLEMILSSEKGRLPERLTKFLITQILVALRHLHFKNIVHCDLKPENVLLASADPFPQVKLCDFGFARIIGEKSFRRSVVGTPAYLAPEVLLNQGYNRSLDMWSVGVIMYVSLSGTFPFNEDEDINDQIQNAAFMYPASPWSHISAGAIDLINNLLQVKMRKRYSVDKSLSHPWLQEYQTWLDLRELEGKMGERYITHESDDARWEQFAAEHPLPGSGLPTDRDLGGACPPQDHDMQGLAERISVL
Chain of MAP kinase-activated protein kinase 2 (Homo sapiens) (P49137 whole entry, looked up): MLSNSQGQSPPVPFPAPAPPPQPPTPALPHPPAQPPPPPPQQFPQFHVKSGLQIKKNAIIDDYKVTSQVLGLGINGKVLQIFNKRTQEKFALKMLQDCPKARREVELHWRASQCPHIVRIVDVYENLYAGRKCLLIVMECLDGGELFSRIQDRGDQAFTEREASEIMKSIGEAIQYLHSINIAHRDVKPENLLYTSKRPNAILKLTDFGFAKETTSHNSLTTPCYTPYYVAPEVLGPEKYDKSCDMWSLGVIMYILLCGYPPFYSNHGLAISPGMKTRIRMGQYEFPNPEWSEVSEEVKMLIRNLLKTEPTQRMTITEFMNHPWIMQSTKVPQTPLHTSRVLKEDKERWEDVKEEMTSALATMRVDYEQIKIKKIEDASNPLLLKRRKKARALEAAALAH
Chain of Ribosomal protein S6 kinase alpha-1 (Homo sapiens) (Q15418 whole entry): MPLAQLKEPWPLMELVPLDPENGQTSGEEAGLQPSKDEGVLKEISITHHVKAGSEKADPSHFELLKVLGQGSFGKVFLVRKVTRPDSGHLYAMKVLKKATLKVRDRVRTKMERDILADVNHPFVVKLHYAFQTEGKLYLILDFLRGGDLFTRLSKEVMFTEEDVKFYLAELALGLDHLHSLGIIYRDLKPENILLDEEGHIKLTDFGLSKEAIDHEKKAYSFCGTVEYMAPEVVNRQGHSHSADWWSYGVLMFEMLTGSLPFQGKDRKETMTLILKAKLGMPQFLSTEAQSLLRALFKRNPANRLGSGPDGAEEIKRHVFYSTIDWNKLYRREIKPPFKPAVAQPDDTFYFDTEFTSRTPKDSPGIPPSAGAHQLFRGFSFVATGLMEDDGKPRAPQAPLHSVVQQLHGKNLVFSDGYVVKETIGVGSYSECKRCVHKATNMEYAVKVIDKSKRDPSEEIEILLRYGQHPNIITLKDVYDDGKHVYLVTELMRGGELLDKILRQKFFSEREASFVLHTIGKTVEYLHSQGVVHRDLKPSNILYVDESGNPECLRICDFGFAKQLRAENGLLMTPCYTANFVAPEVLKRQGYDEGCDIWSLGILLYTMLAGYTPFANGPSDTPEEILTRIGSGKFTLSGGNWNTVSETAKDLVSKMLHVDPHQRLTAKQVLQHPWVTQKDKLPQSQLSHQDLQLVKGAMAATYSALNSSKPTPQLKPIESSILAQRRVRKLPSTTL

## NCCN1C(=O)S/C(=C\CCC2CCCCC2)C1=O
U-937 [1]
  Activity: 40.9%
[2]
  inhibition: 16%
[3]
  inhibition: 3%
DU-145 [4]
  inhibition: Active
[5]
  Activity: Active
[6]
  inhibition: 76%
[7]
  inhibition: Active
U-937 [8]
  Activity: 1.9%
U-937 [9]
  Activity: 16.5%
[10]
  inhibition: 8%
[11]
  inhibition: -2%
U-937 [12]
  Activity: 3.5%
M12
  growth inhibition (GI): Active
[13]
  inhibition: 0%
U-937 [14]
  Activity: 3.8%
U-937 [15]
  Activity: 0.7%
U-937 [16]
  Activity: 23.8%
[17]
  inhibition: 4%
[18]
  GI50: 1400 nM
DU-145 [19]
  Activity: 3.2%
DU-145 [20]
  Activity: 23%
[21]
  inhibition: -3%
U-937 [22]
  Activity: Active
U-937 [23]
  Activity: Dose-dependent effect
[24]
  inhibition: 0%
[25]
  inhibition: 2%
[26]
  inhibition: -1%
U-937 [27]
  Activity: 64.3%
[28]
  inhibition: -5%
[29]
  inhibition: 10%
U-937 [30]
  Activity: 2.1%
[31]
  inhibition: 11%
[32]
  inhibition: 0%
